The values that follow come from article PMC4732916 (Journal of medicinal chemistry, 2016).

One experiment relates to WM115 melanoma cells. Nature of the experiment: Cellular assays, EC50 quoted in text without S100B level. The format is cell-based, human. The following applies: for S100B-dependent killing (high vs low S100B cells): S100B-knockdown cell lines, result in words; for EC50: Homo sapiens.
The target in a further experiment is T1, Ca^2+-S100B (Rattus norvegicus, UniProt P04631).
T1 sequence (P04631 1-92): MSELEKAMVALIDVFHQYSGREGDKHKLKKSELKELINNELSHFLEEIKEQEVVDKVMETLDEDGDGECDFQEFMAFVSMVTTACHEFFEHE
Description: HSQC NMR of Ca2+-loaded S100B with SBiX compounds. The format is binding. The settings on record: result in words; for effect on NMR spectra of Ca^2+-S100B (chemical shift perturbations / broadening): compared with pentamidine and heptamidine. In outline: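 Samples: 15N-labelled rat S100B (purified >99%) at 0.1 mM subunit with 0.125 mM test compound, 10 mM CaCl2, 15 mM NaCl, 0.34 mM NaN3, 0.2% TPEN, 5% DMSO-d6, 10% D2O, 10 mM HEPES pH 7.2. 1H-15N HSQC spectra; 15N shifts indirectly referenced (ratio 0.10132905). Spectra were inspected visually for combined 1H+15N chemical shift perturbations to map the binding site.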

The target of another experiment is T2, Ca^2+-loaded S100B (Rattus norvegicus, UniProt P04631).
T2 sequence (P04631 1-92): T1 sequence (P04631 1-92)
Nature of the experiment: Fluorescence polarization competition assay. The format is binding. The following applies: Site 1 probe; result in words. In outline:
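Competition of test compound with 10 nM TAMRA-labelled TRTK12 peptide (CapZ residues 265-276), bound to Site 1 of 1 μM rat S100B, all final concentrations. Compound titrated from the highest attainable concentration. Fluorescence polarization read at room temperature, ex 544 nm/em 590 nm.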

The test system of experiment [1] is WM115 melanoma cells transfected with shRNA^S100B (low S100B). Nature of the experiment: SYBR Green cell proliferation. The format is cell-based, human. The following applies: read-out: Low S100B EC50 Mean ± S.D.
[2] abbreviates: WM-115, read-out: EC50 in cellular assays.

Where two headings read alike, the source gives them in different places. Some results are limits rather than exact numbers.

With `N=C(N)c1ccc(OCCCCCCCOc2ccc(C(=N)N)cc2)cc1` [4a, Heptamidine], in the experiment on WM115 melanoma cells, the “S100B-dependent killing (high vs low S100B cells)” value was “selectivity in killing melanoma cells with high S100B over those with low S100B was clearly observed”.
Take `N=C(N)c1ccc(OCCCCCOc2ccc(C(=N)N)cc2)cc1` [4b, pentamidine, reference compound]: in the experiment with WM115 melanoma cells (WM-115, read-out: ^CellsEC50), the EC50 stood at 26 µM.
For `c1cc(C2=NCCN2)ccc1OCCCCCOc1ccc(C2=NCCN2)cc1` [5b, 1,5-bis(4-(4,5-dihydro-1H-imidazol-2-yl)phenoxy)pentane], on Ca^2+-S100B, the “effect on NMR spectra of Ca^2+-S100B (chemical shift perturbations / broadening)” value was “significant broadening”.
The same measure, in the same setting: next, `c1cc(C2=NCCN2)ccc1OCCCCCCOc1ccc(C2=NCCN2)cc1` [5c, 1,6-bis(4-(4,5-dihydro-1H-imidazol-2-yl)phenoxy)hexane]: “significant broadening”; `c1cc(C2=NCCN2)ccc1OCCCCCCCCOc1ccc(C2=NCCN2)cc1` [5d, 1,8-bis (4-(4,5-dihydro-1H-imidazol-2-yl)phenoxy) octane]: “significant broadening”.
In the case of `c1cc(C2=NCCCN2)ccc1OCCCCCCCOc1ccc(C2=NCCCN2)cc1` [6a, 1,7-bis (4-(1,4,5,6-tetrahydropyrimidin-2-yl)phenoxy)heptane], the EC50 in the experiment on WM115 melanoma cells (setting [2]) is 200 to 600 µM.
Regarding `c1cc(C2=NCCCN2)ccc1OCCCCCOc1ccc(C2=NCCCN2)cc1` [6b, 1,5-bis(4-(1,4,5,6-tetrahydropyrimidin-2-yl)phenoxy)pentane], on Ca^2+-S100B, the “effect on NMR spectra of Ca^2+-S100B (chemical shift perturbations / broadening)” value is given as “significant broadening”. Also, the EC50 in the experiment with WM115 melanoma cells (setting [2]) fell in the range of 200 to 600 µM.
Take `c1cc(C2=NCCCN2)ccc1OCCCCCCOc1ccc(C2=NCCCN2)cc1` [6c, 1,6-bis(4-(1,4,5,6-tetrahydropyrimidin-2-yl)phenoxy)hexane]: the EC50 in the experiment with WM115 melanoma cells (setting [2]) fell in the range of 25 to 45 µM.
Turning to `c1cc(C2=NCCCN2)ccc1OCCCCCCCCOc1ccc(C2=NCCCN2)cc1` [6d, 1,8-bis(4-(1,4,5,6-tetrahydropyrimidin-2-yl)phenoxy)octane], the EC50 with WM115 melanoma cells (setting [2]) is 25 to 45 µM.
On to `c1cc(C2=NCCCCN2)ccc1OCCCCCCCOc1ccc(C2=NCCCCN2)cc1` [7a, 1,7-bis(4-(4,5,6,7-tetrahydro-1H-1,3-diazepin-2-yl)phenoxy)heptane], for which the EC50 in the experiment with WM115 melanoma cells (setting [2]) was in the range of 5 to 20 µM.
On the same count and under the same terms, next, `c1cc(C2=NCCCCN2)ccc1OCCCCCOc1ccc(C2=NCCCCN2)cc1` [7b, 1,5-bis (4-(4,5,6,7-tetrahydro-1H-1,3-diazepin-2-yl)phenoxy)pentane]: 5 to 20 µM; `c1cc(C2=NCCCCN2)ccc1OCCCCCCOc1ccc(C2=NCCCCN2)cc1` [7c, 1,6-bis(4-(4,5,6,7-tetrahydro-1H-1,3-diazepin-2-yl)phenoxy)hexane]: 250 to 300 µM.
`c1cc(C2=NCCCCN2)ccc1OCCCCCCCCOc1ccc(C2=NCCCCN2)cc1` [7d, 1,8-bis (4-(4,5,6,7-tetrahydro-1H-1,3-diazepin-2-yl)phenoxy)octane]: in the experiment with WM115 melanoma cells (setting [2]), the EC50 lay in the range of 5 to 20 µM.
In the case of `N=C(NCCCCCCCN)c1ccc(OCCCCCCCOc2ccc(C(=N)NCCCCCCCN)cc2)cc1` [9a, 4,4′-(heptane-1,7-diylbis(oxy))bis(N-(7-aminoheptyl)benzimidamide)], at Ca^2+-S100B, the “effect on NMR spectra of Ca^2+-S100B (chemical shift perturbations / broadening)” value was “significant broadening” and the “binding to Ca^2+-S100B as measured using NMR” value (shortened to “binding to Ca^2+-S100B”) was “interacted”. Moreover, at Ca^2+-loaded S100B, the “ability to compete with TAMRA-TRTK probe in FPCA” value (shortened to “ability to compete”) is given as “found to compete”.
With `N=C(NCCCCCCCN)c1ccc(OCCCCCCCCOc2ccc(C(=N)NCCCCCCCN)cc2)cc1` [9b, 4,4′-(octane-1,8-diylbis (oxy))bis(N-(7-aminoheptyl)benzimidamide)], at Ca^2+-S100B, the “effect on NMR spectra of Ca^2+-S100B (chemical shift perturbations / broadening)” value is reported as “significant broadening” and the “binding to Ca^2+-S100B” value is “interacted”. Also, the “ability to compete” value at Ca^2+-loaded S100B was “found to compete”.
Consider `N=C(N)c1ccc(OCCCN(CCCOc2ccc(C(=N)N)cc2)Cc2ccccc2)cc1` [16a, 4,4′-(((benzylazanediyl)bis(propane-3,1-diyl))bis(oxy))dibenzimidamide], for which the “binding to Ca^2+-S100B” value on Ca^2+-S100B is recorded as “bound weakly”. The “ability to compete” value at Ca^2+-loaded S100B was “neither was able to compete”. The EC50 in the experiment with WM115 melanoma cells (setting [2]) lay in the range of 40 to 50 µM.
For `CCCN(CCCOc1ccc(C(=N)N)cc1)CCCOc1ccc(C(=N)N)cc1` [16b, 4,4′-(((propylazanediyl)bis(propane-3,1-diyl))bis(oxy))dibenzimidamide] the same measures were “bound weakly”, “neither was able to compete” and above 500 µM.
For `N=C(NCCCCCN)c1ccc(OCCCCCOc2ccc(C(=N)NCCCCCN)cc2)cc1` [compound 8, 4,4′-(pentane-1,5-diylbis(oxy))bis(N-(5-aminopentyl)benzimidamide)] the same measures were “interacted”, “found to compete” and 35 to 40 µM.
As for `N=C(NC(=O)Nc1ccccc1)c1ccc(OCCCCCCCOc2ccc(C(=N)NC(=O)Nc3ccccc3)cc2)cc1` [compound 10, 4,4′-(heptane-1,7-diylbis(oxy))bis(N-(phenylcarbamoyl)benzimidamide)], the “binding to Ca^2+-S100B” value at Ca^2+-S100B is listed as “ability to bind”. Besides, the “ability to compete” value on Ca^2+-loaded S100B is “neither was able to compete”. In the experiment with WM115 melanoma cells (setting [2]), the EC50 is below 1 µM.
`CNC(=O)NC(=N)c1ccc(OCCCCCCCOc2ccc(C(=N)NC(=O)NC)cc2)cc1` [compound 11, 4,4′-(heptane-1,7-diylbis (oxy))bis(N-(methylcarbamoyl)benzimidamide)]: the “binding to Ca^2+-S100B” value on Ca^2+-S100B was “ability to bind”. Moreover, at Ca^2+-loaded S100B, the “ability to compete” value is “neither was able to compete”. Moreover, the EC50 in the experiment on WM115 melanoma cells (setting [2]) was in the range of 130 to 150 µM.
`N=C(N)c1ccc(Oc2ccc(-c3cc4ccc(C(=N)N)cc4[nH]3)cc2)cc1` [compound 17, 2-(4-(4-carbamimidoylphenoxy)phenyl)-1H-indole-6-carboximidamide]: the “binding to Ca^2+-S100B” value at Ca^2+-S100B was “found to bind”. Besides, the “ability to compete” value on Ca^2+-loaded S100B is recorded as “found to inhibit TAMRA-TRTK binding”. In the experiment on WM115 melanoma cells, the “S100B-dependent killing (high vs low S100B cells)” value is on record as “no S100B-dependent killing”.
For the compound hexamidine [4c], the EC50 in experiment [1] is 234 ± 7.9 µM.
